“And” between values parts separate entries of the source, which are not always exact repeats. Equal entries are not always repeated. Values belong to the molecule of their own block, whether it stands above or below them.
Tests used:
Bcl-2 = Bcl-2 (Homo sapiens, UniProt P10415); experiment: FP-based competitive binding assay, Bcl-2
H146 cancer cell line = experiment: Cell death assay; type: cell-based, Human; conditions: H146, 24 h, trypan blue
In short: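 Human small cell lung cancer H146 cells from ATCC, grown in RPMI-1640 with 10% FBS, exposed to test compound for 24 h. Cells then collected and stained with trypan blue. Blue-stained or morphologically unhealthy cells were scored as dead, with at least 100 cells counted per sample.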

[1] = system: cleavage of PARP and caspase-3 in the H146 cell line; experiment: Western blotting of PARP and caspase-3 cleavage, H146; type: cell-based, Human; conditions: H146, 24 h, as low as
In short: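 H146 cells (RPMI-1640, 10% FBS) treated with test compound for 24 h, then lysed on ice for 20 min in RIPA buffer (PBS, 1% NP40, 0.5% Na-deoxycholate, 0.1% SDS) with […] and protease inhibitors. Cleared lysates were protein-quantified, run on 4–20% SDS-PAGE and transferred to PVDF. Blots were blocked in 5% milk and probed with rabbit anti-PARP, anti-caspase-3 and anti-GAPDH, then HRP secondary and chemiluminescence.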

Aqueous solubility = type: physicochemical
[2] = system: H146 small-cell lung cancer cell line; experiment: Cell growth assay; type: cell-based, Human; conditions: H146 and H1417
Bcl-xL = Bcl-xL (Homo sapiens, UniProt Q07817); experiment: FP-based competitive binding assay, Bcl-xL; conditions: Bcl-2 and Bcl-xL
Sequence of Bcl-xL (Q07817 whole entry): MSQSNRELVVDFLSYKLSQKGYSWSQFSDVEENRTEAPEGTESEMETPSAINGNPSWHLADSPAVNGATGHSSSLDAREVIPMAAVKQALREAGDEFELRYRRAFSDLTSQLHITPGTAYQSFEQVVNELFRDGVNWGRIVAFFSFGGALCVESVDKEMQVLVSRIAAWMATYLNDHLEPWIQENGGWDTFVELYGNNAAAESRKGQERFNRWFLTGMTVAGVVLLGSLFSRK

Sequence of Bcl-2 (P10415 whole entry): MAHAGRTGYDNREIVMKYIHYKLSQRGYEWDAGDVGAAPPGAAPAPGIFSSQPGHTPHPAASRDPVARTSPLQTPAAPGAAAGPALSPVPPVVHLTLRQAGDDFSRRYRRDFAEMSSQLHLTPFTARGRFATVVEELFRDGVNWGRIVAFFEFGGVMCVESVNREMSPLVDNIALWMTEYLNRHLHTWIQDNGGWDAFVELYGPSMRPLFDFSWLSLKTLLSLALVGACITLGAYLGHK

SMILES: CCc1c(-c2ccc(Cl)cc2)c(-c2cccc(N3CCN(c4ccc(NS(=O)(=O)c5ccc(N[C@H](CCN(C)C)CSc6ccccc6)c([N+](=O)[O-])c5)cc4)CC3)c2)c(C(=O)O)n1C [Compound 21, (R)-4-(4-Chlorophenyl)-3-(3-(4-(4-(4-((4-(dimethylamino)-1-(phenylthio)butan-2-yl)amino)-3-nitrophenylsulfonamido)phenyl)piperazin-1-yl)phenyl)-5-ethyl-1-methyl-1H-pyrrole-2-carboxylic acid]
- cell death induction (H146 cancer cell line): effectively induce cell death in a dose-dependent manner
- concentration inducing substantial/robust cell death (H146 cancer cell line): 30 to 100 nM and 30 nM
- concentration inducing cleavage of PARP and caspase-3 [1]: 100 nM

SMILES: CN1CCN(CCCNC(=O)c2c(-c3ccccc3)c(-c3ccc(Cl)cc3)cn2CC[C@H](O)CO)CC1 [Compound 4, (S)-4-(4-chlorophenyl)-1-(3,4-dihydroxybutyl)-N-(3-(4-methylpiperazin-1-yl)propyl)-3-phenyl-1H-pyrrole-2-carboxamide]
- aqueous solubility (Aqueous solubility): excellent aqueous solubility

SMILES: CN(C)CC[C@H](CSc1ccccc1)Nc1ccc(S(=O)(=O)Nc2ccc(N3CCN(c4cccc(-c5c(-c6ccc(Cl)cc6)cn(C)c5C(=O)NCCCN5CCN(C)CC5)c4)CC3)cc2)cc1[N+](=O)[O-] [Compound 16, (R)-4-(4-Chlorophenyl)-3-(3-(4-(4-(4-((4-(dimethylamino)-1-(phenylthio)butan-2-yl)amino)-3-nitrophenylsulfonamido)phenyl)piperazin-1-yl)phenyl)-1-methyl-N-(3-(4-methylpiperazin-1-yl)propyl)-1H-pyrrole-2-carboxamide]
- times more potent than 7 in cell growth inhibition [2]: 3–5

SMILES: CN(C)CC[C@H](CSc1ccccc1)Nc1ccc(S(=O)(=O)Nc2ccc(N3CCN(c4cccc(-c5c(-c6ccc(Cl)cc6)cn(C)c5C(=O)O)c4)CC3)cc2)cc1[N+](=O)[O-] [Compound 20, (R)-4-(4-Chlorophenyl)-3-(3-(4-(4-(4-((4-(dimethylamino)-1-(phenylthio)butan-2-yl)amino)-3-nitrophenylsulfonamido)phenyl)piperazin-1-yl)phenyl)-1-methyl-1H-pyrrole-2-carboxylic acid]
- cell death induction (H146 cancer cell line): effectively induce cell death in a dose-dependent manner

SMILES: CN(C)CCC(CSc1ccccc1)Nc1ccc(S(=O)(=O)NC(=O)c2ccc(N3CCN(c4cccc(-c5c(-c6ccc(Cl)cc6)cn(CC[C@H](O)CO)c5C(=O)NCCCN5CCN(C)CC5)c4)CC3)cc2)cc1[N+](=O)[O-] (stereo in doubt) [Compound 6, 4-(4-Chlorophenyl)-1-((S)-3,4-dihydroxybutyl)-3-(3-(4-(4-(((4-(((S)-4-(dimethylamino)-1-(phenylthio)butan-2-yl)amino)-3-nitrophenyl)sulfonyl)carbamoyl)phenyl)piperazin-1-yl)phenyl)-N-(3-(4-methylpiperazin-1-yl)propyl)-1H-pyrrole-2-carboxamide]
- times more potent than either 4 or 5 in binding (Bcl-xL): > 10,000

SMILES: CN(C)CC[C@H](CSc1ccccc1)Nc1ccc(S(=O)(=O)Nc2ccc(NCCNc3cccc(-c4c(-c5ccc(Cl)cc5)cn(CC[C@H](O)CO)c4C(=O)NCCCN4CCN(C)CC4)c3)cc2)cc1[N+](=O)[O-] [Compound 11, 4-(4-Chlorophenyl)-1-((S)-3,4-dihydroxybutyl)-3-(3-((2-((4-(4-(((R)-4-(dimethylamino)-1-(phenylthio)butan-2-yl)amino)-3-nitrophenylsulfonamido)phenyl)amino)ethyl)amino)phenyl)-N-(3-(4-methylpiperazin-1-yl)propyl)-1H-pyrrole-2-carboxamide]
- times less potent than 7 in binding (Bcl-2; Bcl-2/Bcl-xL, protein not specified): at least 10

The next lines start with results.

- affinity times weaker than that of 1 (Bcl-2; Bcl-2 and Bcl-xL): > 10
SMILES: CN(C)CC[C@H](CSc1ccccc1)Nc1ccc(S(=O)(=O)Nc2ccc(N3CCN(Cc4ccccc4-c4ccc(Cl)cc4)CC3)cc2)cc1[N+](=O)[O-] [Compound 13, (R)-N-(4-(4-((4'-Chloro-[1,1'-biphenyl]-2-yl)methyl)piperazin-1-yl)phenyl)-4-((4-(dimethylamino)-1-(phenylthio)butan-2-yl)amino)-3-nitrobenzenesulfonamide]

- times less potent than 7 in binding to Bcl-2 (Bcl-2): > 10
SMILES: CN(C)CC[C@H](CSc1ccccc1)Nc1ccc(S(=O)(=O)Nc2ccc(N3CCN(c4ccc(-c5c(-c6ccc(Cl)cc6)cn(CC[C@H](O)CO)c5C(=O)NCCCN5CCN(C)CC5)cc4)CC3)cc2)cc1[N+](=O)[O-] [Compound 12, 4-(4-Chlorophenyl)-1-((S)-3,4-dihydroxybutyl)-3-(4-(4-(4-(4-(((R)-4-(dimethylamino)-1-(phenylthio)butan-2-yl)amino)-3-nitrophenylsulfonamido)phenyl)piperazin-1-yl)phenyl)-N-(3-(4-methylpiperazin-1-yl)propyl)-1H-pyrrole-2-carboxamide]

- times less potent than 17 in binding to Bcl-2 (Bcl-2): 10
SMILES: CCOC(=O)c1c(-c2cccc(N3CCN(c4ccc(NS(=O)(=O)c5ccc(N[C@H](CCN(C)C)CSc6ccccc6)c([N+](=O)[O-])c5)cc4)CC3)c2)c(-c2ccc(Cl)cc2)cn1C [Compound 19, (R)-Ethyl 4-(4-chlorophenyl)-3-(3-(4-(4-(4-((4-(dimethylamino)-1-(phenylthio)butan-2-yl)-amino)-3-nitrophenylsulfonamido)phenyl)piperazin-1-yl)phenyl)-1-methyl-1H-pyrrole-2-carboxylate]
- times less potent than 17 in cell growth inhibition [2]: 10
